{
  "source": "paper PMC9728588",
  "about": "(Chemical Science, 2022)",
  "key": {"[1]": {"target": "CD47 (Homo sapiens, UniProt Q08722)", "sequence (Q08722 19-323, species assumed)": "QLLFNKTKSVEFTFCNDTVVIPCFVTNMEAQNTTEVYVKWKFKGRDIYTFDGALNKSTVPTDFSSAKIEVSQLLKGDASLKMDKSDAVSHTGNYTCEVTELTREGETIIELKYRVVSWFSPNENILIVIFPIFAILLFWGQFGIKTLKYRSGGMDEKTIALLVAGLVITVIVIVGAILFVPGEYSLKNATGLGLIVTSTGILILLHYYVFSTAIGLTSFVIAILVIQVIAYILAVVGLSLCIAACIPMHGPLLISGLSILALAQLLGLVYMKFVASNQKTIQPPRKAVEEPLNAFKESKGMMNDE", "experiment": "SPRi analysis of the binding between RT and CD47"}, "[2]": {"system": "red blood cells", "experiment": "Hemolysis assay", "format": "cell-based, mouse", "conditions": "2% (v/v) RBC in PBS, 37 °C, 1 h; absorbance 540 nm; water / PBS controls", "outline": "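Red cells were exposed to the test peptide across a concentration range, and separately to peptide–quantum dot co-assemblies (peptide fixed at 1 mg mL−1, QD level varied). Supernatants were scanned by UV-vis spectroscopy to derive hemolysis rates. Means ± s.d., n = 3; one-way ANOVA with Tukey post hoc test.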"}},
  "note": "Ends that are not written are not given here.",
  "data": [
    {"sequence": "HFEYWEERHKKLVFF [RT]", "values": [
      {"measurement": "Kd", "setting": "[1]", "result": 318, "unit": "nM"},
      {"measurement": "hemolytic effect", "setting": "[2]", "result": "almost no hemolytic effect"}
    ]}
  ]
}
